Assay results taken from ChEMBL document CHEMBL4765269, “Design, synthesis and evaluation of phenylthiazole and phenylthiophene pyrimidindiamine derivatives targeting the bacterial membrane” (Eur J Med Chem, 2020).
≈ marks a conversion by molar mass, not a printed value. Calls of active or inactive are those of the source. The calls are words filed in the database; no cut-off is given here. Where a SMILES comes first, the peptide text is derived from it. Bridges are numbered along the chain shown (N, C = ends). [ ]: non-standard residue; d: D form. The star is where a group is joined. X1 = CC[C@H](C)CCCCC(=O)*; Dab = NCC[C@H](N)C(=O)O

Experiments:
Staphylococcus aureus [1] = assay: Antibacterial activity against Staphylococcus aureus ATCC 29213 assessed as inhibition of growth measured after 24 hrs by CLSI based broth microdilution method; assay type: functional
Escherichia coli [2] = assay: Antibacterial activity against Escherichia coli ATCC 25922 assessed as inhibition of growth measured after 24 hrs by CLSI based broth microdilution method; assay type: functional
Cell membrane [3] = assay: Induction of membrane disruption in Escherichia coli ATCC 25922 at 1 to 4 x MIC measured within 20 min by Ethidium bromide based fluorescence assay; assay type: functional, subcellular
How it was run: (§1)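 Log-phase cells washed and resuspended in PBS at about 10^8 CFU/mL. Ethidium bromide ([…], stated as final) and compound at various concentrations were added. Fluorescence (ex 540, em 590 nm) was read every 20 min for 80 min against a solvent control.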

Escherichia coli [4] = assay: Induction of morphological changes in Escherichia coli ATCC 25922 assessed as deformed, pitted and shriveled surface at MIC incubated for 12 hrs by scanning electron microscopy; assay type: functional, organism-based
How it was run: (§2)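 Cells treated with 1× MIC compound or PBS, then washed three times in PBS. Pellets were fixed in 2.5% glutaraldehyde for 2 h, dehydrated through an ethanol series, critical-point dried and gold-coated. Imaging was by SEM at 3 kV.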

Staphylococcus aureus [5] = assay: Antibacterial activity against Staphylococcus aureus ATCC 29213 infected in mouse C57BL/6 bacterimia model assessed as reduction in number of viable pathogens in peritoneal cavity at 24 mg/kg, ip treated 1 hr after infection measured after 24 hrs; assay type: functional, organism-based
How it was run: (§3)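 Male C57BL/6 mice (20 ± 2 g, 7 per group) got an ip injection of 200 µL mid-log S. aureus in sterile saline (about 10^9 CFU per 20 g). Compound was given ip 1 h later. Controls were 0.9% saline and polymyxin B 12 mg/kg. After 24 h, peritoneal lavage (2 mL PBS) was serially diluted 10-fold onto TSA and incubated 18-24 h at 37 °C. CFU were counted.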

Cell membrane [6] = assay: Induction of membrane disruption in Staphylococcus aureus ATCC 29213 at 1 to 4 x MIC measured within 20 min by Ethidium bromide based fluorescence assay; assay type: functional, subcellular; how it was run: as §1
Cell membrane [7] = assay: Induction of cell membrane damage in Escherichia coli ATCC 25922 assessed as fluorescence emission at MIC after 1 hr by propidium iodide staining based transmission electron microscopy (reference value: 4.34%); assay type: functional, subcellular; conditions: in the assay text read “flow cytometry” for “transmission electron microscopy”
How it was run: (§4)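 Log-phase bacteria diluted in PBS to about 10^9 CFU/mL and exposed to 1× MIC compound at 37 °C for 1 h. Cells were washed and stained with 60 µM propidium iodide in the dark for 15 min, then read at once by flow cytometry. The percentage of PI-stained cells was reported against an untreated control.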

Staphylococcus aureus [8] = assay: Induction of morphological changes in Staphylococcus aureus ATCC 29213 assessed as damaged cells at MIC incubated for 12 hrs by Transmission electron microscopy; assay type: functional, organism-based
How it was run: (§5)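 Cells treated with 1× MIC compound or PBS, then washed three times in PBS. Pellets were fixed in 2.5% glutaraldehyde and then 1% osmium tetroxide, 2 h each, and examined by TEM.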

Staphylococcus aureus [9] = assay: Antibacterial activity against Staphylococcus aureus ATCC 29213 assessed as bacterial growth inhibition at 1 to 2 times of MIC concentration measured at logarithmic phase 6 th hr of bacterial cycle; assay type: functional; conditions: time 6 hrs
How it was run: (§6)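 Bacteria grown in Mueller Hinton broth with compound at several MIC multiples, shaken at 220 rpm and 37 °C for 24 h. Growth was recorded every 2 h over the 24 h. The solvent control was 1% DMSO under the same conditions.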

Cell membrane [10] = assay: Induction of cell membrane damage in Staphylococcus aureus ATCC 29213 assessed as fluorescence emission at MIC after 1 hr by propidium iodide staining based transmission electron microscopy (Rvb= 1.53%); assay type: functional, subcellular; conditions: in the assay text read “flow cytometry” for “transmission electron microscopy”; how it was run: as §4
Staphylococcus aureus [11] = assay: Induction of morphological changes in Staphylococcus aureus ATCC 29213 assessed as deformed, pitted and shriveled surface at MIC incubated for 12 hrs by scanning electron microscopy; assay type: functional, organism-based; how it was run: as §2
Escherichia coli [12] = assay: Antibacterial activity against Escherichia coli ATCC 25922 assessed as bacterial growth inhibition at 1 to 2 times of MIC concentration measured at logarithmic phase 6 th hr of bacterial cycle; assay type: functional; conditions: time 6 hrs; how it was run: as §6
Staphylococcus aureus [13] = assay: Antibacterial activity against Staphylococcus aureus ATCC 29213 assessed as bacterial growth inhibition at 0.5 times of MIC concentration measured at logarithmic phase 6 th hr of bacterial cycle; assay type: functional, organism-based; conditions: time 24.0 hrs; how it was run: as §6
[14] = Toxicity in rabbit red blood cells assessed as hemolysis at 3 to 22.5 ug/ml incubated for 1 hr relative to control; assay type: cell-based, Oryctolagus cuniculus, Erythrocyte; conditions: at 3 to 22.5 µg/mL, dose 3-22.5 µg/ml, read-out: Activity
How it was run: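 Washed rabbit erythrocytes at 2% in PBS were mixed with compound at final 3 to 22.5 µg/mL for 1 h at room temperature. After centrifugation at 1500 rpm for 10 min, supernatant absorbance was read at 450 nm. Hemolysis % = (A − A_PBS)/(A_Triton − A_PBS) × 100, with 0.5% Triton X-100 as the positive control. Run in triplicate.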

Cell membrane [15] = assay: Induction of membrane depolarization in Escherichia coli ATCC 25922 assessed as increased the fluorescence intensity at 1 to 2 times of MIC incubated for 80 min by [DiSC3(5)] probe based fluorescence assay; assay type: functional, subcellular
How it was run: (§7)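 Log-phase cells at 10^7 CFU/mL in PBS with 0.4 µM DiSC3(5) and 0.1 M KCl, kept in the dark. […] Fluorescence (ex 622, em 670 nm) was recorded continuously for 80 min.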

Escherichia coli [16] = assay: Antibacterial activity against Escherichia coli ATCC 25922 assessed as bacterial growth inhibition at 0.5 times of MIC concentration measured at logarithmic phase 6 th hr of bacterial cycle; assay type: functional, organism-based; conditions: time 24.0 hrs; how it was run: as §6
Staphylococcus aureus [17] = assay: Antibacterial activity against Staphylococcus aureus ATCC 29213 infected in mouse C57BL/6 bacterimia model assessed as reduction in number of viable pathogens in peritoneal cavity at 12 mg/kg, ip treated 1 hr after infection measured after 24 hrs; assay type: functional, organism-based; how it was run: as §3
Escherichia coli [18] = assay: Induction of morphological changes in Escherichia coli ATCC 25922 assessed as damaged cells at MIC incubated for 12 hrs by Transmission electron microscopy; assay type: functional, organism-based; how it was run: as §5
Cell membrane [19] = assay: Induction of membrane depolarization in Staphylococcus aureus ATCC 29213 assessed as increased the fluorescence intensity at 1 to 2 times of MIC incubated for 80 min by [DiSC3(5)] probe based fluorescence assay; assay type: functional, subcellular; how it was run: as §7

With `CCNc1nccc(NCc2ccc(-c3ccccc3)s2)n1` the MIC (Staphylococcus aureus [1]) was > 32 µg/mL and the MIC (Escherichia coli [2]) was 16 µg/mL (≈ 51.5 µM).
`CC[C@H](C)CCCCC(=O)N[C@@H](CCN)C(=O)N[C@H](C(=O)N[C@@H](CCN)C(=O)N[C@H]1CCNC(=O)[C@H]([C@@H](C)O)NC(=O)[C@H](CCN)NC(=O)[C@H](CCN)NC(=O)[C@H](CC(C)C)NC(=O)[C@@H](Cc2ccccc2)NC(=O)[C@H](CCN)NC1=O)[C@@H](C)O` (X1-[Dab]T[Dab][Dab][Dab][dF]L[Dab][Dab]T; lactam 4-C) showed an MIC (Staphylococcus aureus [1]) of 512 µg/mL (≈ 425 µM) and an MIC (Escherichia coli [2]) of 32 µg/mL (≈ 26.6 µM).
In the case of `c1ccc(-c2ccc(CNc3ccnc(N4CCOCC4)n3)s2)cc1`, the MIC (Staphylococcus aureus [1]) was > 32 µg/mL and the MIC (Escherichia coli [2]) was > 32 µg/mL.
Work on `COc1ccc(-c2ccc(CNc3ccnc(NCC(C)C)n3)s2)cc1` yielded an MIC (Staphylococcus aureus [1]) of 4 µg/mL (≈ 10.9 µM) and an MIC (Escherichia coli [2]) of 4 µg/mL (≈ 10.9 µM).
`CC(C)CNc1nccc(NCc2ccc(-c3ccccc3Br)s2)n1` showed an MIC (Staphylococcus aureus [1]) of 8 µg/mL (≈ 19.2 µM) and an MIC (Escherichia coli [2]) of 4 µg/mL (≈ 9.58 µM).
With `CCCNc1nccc(NCc2ccc(-c3ccccc3)s2)n1` the MIC (Staphylococcus aureus [1]) was 16 µg/mL (≈ 49.3 µM) and the MIC (Escherichia coli [2]) was 8 µg/mL (≈ 24.7 µM).
Work on `CN[C@H](CC(C)C)C(=O)N[C@H]1C(=O)N[C@@H](CC(N)=O)C(=O)N[C@H]2C(=O)N[C@H]3C(=O)N[C@H](C(=O)N[C@H](C(=O)O)c4cc(O)cc(O)c4-c4cc3ccc4O)[C@H](O)c3ccc(c(Cl)c3)Oc3cc2cc(c3O[C@@H]2O[C@H](CO)[C@@H](O)[C@H](O)[C@H]2O[C@H]2C[C@](C)(N)[C@H](O)[C@H](C)O2)Oc2ccc(cc2Cl)[C@H]1O` [VANCOMYCIN] yielded an MIC (Escherichia coli [2]) of 1 µg/mL (≈ 0.69 µM).
In the case of `CC(C)CNc1nccc(NCc2csc(-c3ccccc3)n2)n1`, the MIC (Staphylococcus aureus [1]) was > 32 µg/mL and the MIC (Escherichia coli [2]) was > 32 µg/mL.
In the case of `CCCCN(CCCC)c1nccc(NCc2ccc(-c3ccccc3)s2)n1`, the MIC (Staphylococcus aureus [1]) was > 32 µg/mL and the MIC (Escherichia coli [2]) was > 32 µg/mL.
Compound `CC(C)CNc1nccc(NCc2ccc(-c3ccc(Cl)cc3)s2)n1` has an MIC (Staphylococcus aureus [1]) of 8 µg/mL (≈ 21.5 µM) and an MIC (Escherichia coli [2]) of 8 µg/mL (≈ 21.5 µM).
For `c1ccc(-c2ccc(CNc3ccnc(N4CCNCC4)n3)s2)cc1`, the MIC (Staphylococcus aureus [1]) was > 32 µg/mL and the MIC (Escherichia coli [2]) was > 32 µg/mL.
With `CC(C)CNc1nccc(NCc2ccc(-c3ccc(Br)cc3)s2)n1` the MIC (Staphylococcus aureus [1]) was 4 µg/mL (≈ 9.58 µM) and the MIC (Escherichia coli [2]) was 2 µg/mL (≈ 4.79 µM).
`O=C(N[C@H](CO)[C@H](O)c1ccc([N+](=O)[O-])cc1)C(Cl)Cl` [CHLORAMPHENICOL] showed an MIC (Staphylococcus aureus [1]) of 8 µg/mL (≈ 24.8 µM) and an MIC (Escherichia coli [2]) of 8 µg/mL (≈ 24.8 µM).
With `CC(C)CNc1nccc(NCc2ccc(-c3ccccc3)s2)n1` the MIC (Staphylococcus aureus [1]) was 8 µg/mL (≈ 23.6 µM) and the MIC (Escherichia coli [2]) was 8 µg/mL (≈ 23.6 µM).
With `CC(C)CNc1nccc(NCc2ccc(-c3ccc(F)cc3)s2)n1` the MIC (Staphylococcus aureus [1]) was 8 µg/mL (≈ 22.4 µM) and the MIC (Escherichia coli [2]) was > 32 µg/mL.
Compound `CC(C)CNc1nccc(NCc2ccc(-c3ccc(C(C)(C)C)cc3)s2)n1` has an MIC (Staphylococcus aureus [1]) of 8 µg/mL (≈ 20.3 µM) and an MIC (Escherichia coli [2]) of 2 µg/mL (≈ 5.07 µM).
`c1ccc(-c2ccc(CNc3ccnc(N4CCCC4)n3)s2)cc1` gave an MIC (Staphylococcus aureus [1]) of 8 µg/mL (≈ 23.8 µM) and an MIC (Escherichia coli [2]) of 8 µg/mL (≈ 23.8 µM).
For `CC(C)Nc1nccc(NCc2ccc(-c3ccccc3)s2)n1`, the MIC (Staphylococcus aureus [1]) was > 32 µg/mL and the MIC (Escherichia coli [2]) was > 32 µg/mL.
For `CCCCNc1nccc(NCc2ccc(-c3ccccc3)s2)n1`, the MIC (Staphylococcus aureus [1]) was 4 µg/mL (≈ 11.8 µM) and the MIC (Escherichia coli [2]) was > 32 µg/mL.
In the case of `CC(C)CNc1nccc(NCc2ccc(-c3cccc(Br)c3)s2)n1`, the Activity (Cell membrane [3]) was “Active”, the Activity (Escherichia coli [4]) was “Active” and the Activity (Staphylococcus aureus [5]) was “Active”. The Activity (Cell membrane [6]) was “Active”, the MIC (Staphylococcus aureus [1]) was 3 µg/mL (≈ 7.19 µM) and the Activity (Cell membrane [7]) was 77.2%. The Activity (Staphylococcus aureus [8]) was “Active”, the “inhibition (INH)” value (Staphylococcus aureus [9]) was 100% and the Activity (Cell membrane [10]) was 58.5%. The Activity (Staphylococcus aureus [11]) was “Active”, the MIC (Escherichia coli [2]) was 2 µg/mL (≈ 4.79 µM) and the “inhibition (INH)” value (Escherichia coli [12]) was 100%. The Activity (Staphylococcus aureus [13]) was “Active”, the hemolysis at 1 h [14] was < 20% and the Activity (Cell membrane [15]) was “Active”. The Activity (Escherichia coli [16]) was “Active”, the Activity (Staphylococcus aureus [17]) was “Active” and the Activity (Escherichia coli [18]) was “Active”. The Activity (Cell membrane [19]) was “Active”.
For `CC(C)CN(CC(C)C)c1nccc(NCc2ccc(-c3ccccc3)s2)n1`, the MIC (Staphylococcus aureus [1]) was > 32 µg/mL and the MIC (Escherichia coli [2]) was > 32 µg/mL.
Work on `CC(C)CNc1nccc(NCc2ccc(-c3ccc(OCc4ccccc4)cc3)s2)n1` yielded an MIC (Staphylococcus aureus [1]) of 8 µg/mL (≈ 18 µM) and an MIC (Escherichia coli [2]) of 8 µg/mL (≈ 18 µM).
For `CCCN(CCC)c1nccc(NCc2ccc(-c3ccccc3)s2)n1`, the MIC (Staphylococcus aureus [1]) was > 32 µg/mL and the MIC (Escherichia coli [2]) was 8 µg/mL (≈ 21.8 µM).
With `Clc1nccc(NCc2csc(-c3ccccc3)n2)n1` the MIC (Staphylococcus aureus [1]) was > 32 µg/mL and the MIC (Escherichia coli [2]) was > 32 µg/mL.
